{"source": "ChEMBL document CHEMBL3259728", "about": "“Design, synthesis and biological evaluation of some novel substituted quinazolines as antitumor agents” (2014)", "format_in_all_cases": "functional", "key": {"[1]": {"system": "HT-29", "assay": "Growth inhibition of human HT-29 cells assessed as cell growth at 10^-4 M after 48 hrs by SRB assay", "conditions": "HT-29, 48 h, read-out: Activity"}, "[2]": {"assay": "Growth inhibition of human HCT15 cells assessed as cell growth at 10^-4 M after 48 hrs by SRB assay", "conditions": "HCT-15, 48 h, read-out: Activity"}, "[3]": {"system": "COLO 205", "assay": "Growth inhibition of human COLO205 cells assessed as cell growth at 10^-4 M after 48 hrs by SRB assay", "conditions": "COLO 205, 48 h, read-out: Activity", "in_short": "(§1)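 Five-dose NCI panel protocol. Each dose (10^-4 to 10^-8 M, 10-fold steps) was given as 48 h continuous exposure, and protein was measured by SRB staining. Percentage growth at each level is [(Ti−Tz)/(C−Tz)]×100, where Tz is time-zero absorbance and C is untreated control.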"}, "[4]": {"system": "M14", "assay": "Growth inhibition of human M14 cells assessed as cell growth at 10^-8 M after 48 hrs by SRB assay", "conditions": "M14, 48 h, read-out: Activity"}, "[5]": {"system": "K562", "assay": "Growth inhibition of human K562 cells assessed as cell growth at 10^-8 M after 48 hrs by SRB assay", "conditions": "K562, 48 h, read-out: Activity"}, "[6]": {"assay": "Growth inhibition of human BT549 cells assessed as cell growth at 10^-6 M after 48 hrs by SRB assay", "conditions": "BT-549, 48 h, read-out: Activity", "in_short": "as §1"}, "[7]": {"system": "Malme-3M", "assay": "Growth inhibition of human MALME-3M cells assessed as cell growth at 10^-6 M after 48 hrs by SRB assay", "conditions": "read-out: Activity"}, "[8]": {"assay": "Growth inhibition of human LOXIMVI cells assessed as cell growth at 10^-6 M after 48 hrs by SRB assay", "conditions": "LOX IMVI, read-out: Activity"}, "[9]": {"assay": "Growth inhibition of human LOXIMVI cells assessed as cell growth at 10^-4 M after 48 hrs by SRB assay", "conditions": "LOX IMVI, read-out: Activity"}, "[10]": {"assay": "Growth inhibition of human EKVX cells assessed as cell growth at 10^-4 M after 48 hrs by SRB assay", "conditions": "read-out: Activity"}, "[11]": {"system": "CAKI-1", "assay": "Growth inhibition of human CAKI-1 cells assessed as cell growth at 10^-7 M after 48 hrs by SRB assay", "conditions": "CAKI-1, 48 h, read-out: Activity", "in_short": "as §1"}, "[12]": {"assay": "Growth inhibition of human OVCAR5 cells assessed as cell growth at 10^-7 M after 48 hrs by SRB assay", "conditions": "OVCAR-5, 48 h, read-out: Activity"}, "[13]": {"system": "DU-145", "assay": "Growth inhibition of human DU145 cells assessed as cell growth at 10^-8 M after 48 hrs by SRB assay", "conditions": "DU-145, 48 h, read-out: Activity"}, "[14]": {"assay": "Growth inhibition of human OVCAR3 cells assessed as cell growth at 10^-8 M after 48 hrs by SRB assay", "conditions": "OVCAR-3, 48 h, read-out: Activity"}, "[15]": {"system": "SK-OV-3", "assay": "Cytotoxicity against human SKOV3 cells after 48 hrs by SRB assay", "conditions": "SK-OV-3, 48 h", "in_short": "(§2)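 NCI 60-cell-line panel of human tumour lines from nine cancer types. Continuous 48 h exposure at five 10-fold dilutions from 10^-4 to 10^-8 M, with 5-FU as positive control. SRB protein stain read spectrophotometrically at time zero, untreated control and each concentration. GI50, TGI and LC50 were derived from the [(Ti−Tz)/(C−Tz)]×100 growth relations, and out-of-range values are given as > or < the tested limits.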"}, "[16]": {"assay": "Cytotoxicity against human OVCAR4 cells after 48 hrs by SRB assay", "conditions": "OVCAR-4, 48 h", "in_short": "as §2"}, "[17]": {"system": "LOX IMVI", "assay": "Cytotoxicity against human LOXIMVI cells after 48 hrs by SRB assay", "in_short": "as §2"}, "[18]": {"system": "SF-539", "assay": "Cytotoxicity against human SF539 cells after 48 hrs by SRB assay", "conditions": "SF-539, 48 h", "in_short": "as §2"}, "[19]": {"assay": "Growth inhibition of human HCC2998 cells assessed as cell growth at 10^-6 M after 48 hrs by SRB assay", "conditions": "HCC 2998, 48 h, read-out: Activity"}, "[20]": {"system": "T47D", "assay": "Cytotoxicity against human T47D cells after 48 hrs by SRB assay", "in_short": "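NCI 60-cell-line panel, 48 h continuous exposure to five 10-fold dilutions from 10^-4 to 10^-8 M. SRB protein staining was read spectrophotometrically, with time-zero, untreated-control and treated absorbances. GI50, TGI and LC50 were derived from the percentage-growth formulas. Values outside the tested range are expressed as more or less than the maximum or minimum concentration.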"}, "[21]": {"system": "NCI-H322M", "assay": "Growth inhibition of human NCI-H322M cells assessed as cell growth at 10^-6 M after 48 hrs by SRB assay", "conditions": "read-out: Activity"}, "[22]": {"system": "RPMI-8226", "assay": "Growth inhibition of human RPMI8226 cells assessed as cell growth at 10^-6 M after 48 hrs by SRB assay", "conditions": "RPMI-8226, 48 h, read-out: Activity"}, "[23]": {"assay": "Growth inhibition of human NCI-ADR-RES cells assessed as cell growth at 10^-7 M after 48 hrs by SRB assay", "conditions": "read-out: Activity"}, "[24]": {"system": "IGROV-1", "assay": "Growth inhibition of human IGROV1 cells assessed as cell growth at 10^-7 M after 48 hrs by SRB assay", "conditions": "IGROV-1, 48 h, read-out: Activity"}, "[25]": {"assay": "Growth inhibition of human UACC257 cells assessed as cell growth at 10^-7 M after 48 hrs by SRB assay", "conditions": "UACC-257, 48 h, read-out: Activity"}, "[26]": {"system": "Malme-3M", "assay": "Growth inhibition of human MALME-3M cells assessed as cell growth at 10^-7 M after 48 hrs by SRB assay", "conditions": "read-out: Activity"}, "[27]": {"system": "SN12C", "assay": "Growth inhibition of human SN12C cells assessed as cell growth at 10^-8 M after 48 hrs by SRB assay", "conditions": "read-out: Activity"}, "[28]": {"assay": "Growth inhibition of human BT549 cells assessed as cell growth at 10^-4 M after 48 hrs by SRB assay", "conditions": "BT-549, 48 h, read-out: Activity", "in_short": "as §1"}, "[29]": {"assay": "Growth inhibition of human Hs578T cells assessed as cell growth at 10^-4 M after 48 hrs by SRB assay", "conditions": "Hs-578T, read-out: Activity"}, "[30]": {"system": "ACHN", "assay": "Growth inhibition of human ACHN cells assessed as cell growth at 10^-4 M after 48 hrs by SRB assay", "conditions": "read-out: Activity", "in_short": "as §1"}, "[31]": {"conditions": "read-out: LC50 (the source's name)"}, "[32]": {"conditions": "read-out: pLC50 (the source's name) (converted)"}}, "data": [{"smiles": "Cc1ccc(-c2nc3ccc(Cl)cc3c(=O)n2/N=C/c2ccccc2)cc1", "values": [{"measurement": "growth at 100 µM", "setting": "[1]", "value": 45, "unit": "%"}, {"measurement": "growth at 100 µM", "setting": "[2]", "value": 69, "unit": "%"}, {"measurement": "growth at 100 µM", "setting": "[3]", "value": 38, "unit": "%"}, {"measurement": "growth at 0.01 µM", "setting": "[4]", "value": 95, "unit": "%"}, {"measurement": "growth at 0.01 µM", "setting": "[5]", "value": 96, "unit": "%"}, {"measurement": "growth at 1 µM", "setting": "[6]", "value": 103, "unit": "%"}, {"measurement": "growth at 1 µM", "setting": "[7]", "value": 74, "unit": "%"}, {"measurement": "growth at 1 µM", "setting": "[8]", "value": 89, "unit": "%"}, {"measurement": "growth at 100 µM", "setting": "[9]", "value": 48, "unit": "%"}, {"measurement": "growth at 100 µM", "setting": "[10]", "value": 11, "unit": "%"}, {"measurement": "growth at 0.1 µM", "setting": "[11]", "value": 76, "unit": "%"}, {"measurement": "growth at 0.1 µM", "setting": "[12]", "value": 88, "unit": "%"}, {"measurement": "growth at 0.01 µM", "setting": "[13]", "value": 97, "unit": "%"}, {"measurement": "growth at 0.01 µM", "setting": "[14]", "value": 100, "unit": "%"}, {"measurement": "GI50", "setting": "[15]; read-out: GI50", "value": 2.89, "unit": "µM"}, {"measurement": "CC50", "setting": "[15]; [31]", "value": "> 100", "unit": "µM"}, {"measurement": "TGI", "setting": "[15]; read-out: TGI", "value": 9.9, "unit": "µM"}, {"measurement": "GI50", "setting": "[15]; read-out: pGI50 (converted)", "value": 2.88, "unit": "µM"}, {"measurement": "CC50", "setting": "[15]; [32]", "value": "> 100", "unit": "µM"}, {"measurement": "TGI", "setting": "[15]; read-out: pTGI (converted)", "value": 10, "unit": "µM"}, {"measurement": "GI50", "setting": "[16]; read-out: GI50", "value": 4.54, "unit": "µM"}, {"measurement": "CC50", "setting": "[16]; [31]", "value": "> 100", "unit": "µM"}, {"measurement": "TGI", "setting": "[16]; read-out: TGI", "value": "> 100", "unit": "µM"}, {"measurement": "GI50", "setting": "[16]; read-out: pGI50 (converted)", "value": 4.57, "unit": "µM"}, {"measurement": "CC50", "setting": "[16]; [32]", "value": "> 100", "unit": "µM"}, {"measurement": "TGI", "setting": "[16]; read-out: pTGI", "value": "> 100", "unit": "µM"}, {"measurement": "GI50", "setting": "[17]; read-out: GI50", "value": 70.1, "unit": "µM"}, {"measurement": "CC50", "setting": "[17]; [31]", "value": "> 100", "unit": "µM"}, {"measurement": "TGI", "setting": "[17]; read-out: TGI", "value": "> 100", "unit": "µM"}, {"measurement": "GI50", "setting": "[17]; read-out: pGI50 (converted)", "value": 70.8, "unit": "µM"}, {"measurement": "CC50", "setting": "[17]; [32]", "value": "> 100", "unit": "µM"}, {"measurement": "TGI", "setting": "[17]; read-out: pTGI", "value": "> 100", "unit": "µM"}, {"measurement": "GI50", "setting": "[18]; read-out: GI50", "value": "> 100", "unit": "µM"}, {"measurement": "CC50", "setting": "[18]; [31]", "value": "> 100", "unit": "µM"}, {"measurement": "TGI", "setting": "[18]; read-out: TGI", "value": "> 100", "unit": "µM"}, {"measurement": "GI50", "setting": "[18]; read-out: pGI50 (converted)", "value": "> 100", "unit": "µM"}, {"measurement": "CC50", "setting": "[18]; [32]", "value": "> 100", "unit": "µM"}, {"measurement": "TGI", "setting": "[18]; read-out: pTGI", "value": "> 100", "unit": "µM"}, {"measurement": "growth at 1 µM", "setting": "[19]", "value": 96, "unit": "%"}, {"measurement": "GI50", "setting": "[20]; read-out: GI50", "value": 3.82, "unit": "µM"}, {"measurement": "CC50", "setting": "[20]; [31]", "value": "> 100", "unit": "µM"}, {"measurement": "TGI", "setting": "[20]; read-out: TGI", "value": "> 100", "unit": "µM"}, {"measurement": "GI50", "setting": "[20]; read-out: pGI50 (converted)", "value": 3.8, "unit": "µM"}, {"measurement": "CC50", "setting": "[20]; [32]", "value": "> 100", "unit": "µM"}, {"measurement": "TGI", "setting": "[20]; read-out: pTGI", "value": "> 100", "unit": "µM"}, {"measurement": "growth at 1 µM", "setting": "[21]", "value": 82, "unit": "%"}, {"measurement": "growth at 1 µM", "setting": "[22]", "value": 90, "unit": "%"}, {"measurement": "growth at 0.1 µM", "setting": "[23]", "value": 95, "unit": "%"}, {"measurement": "growth at 0.1 µM", "setting": "[24]", "value": 78, "unit": "%"}, {"measurement": "growth at 0.1 µM", "setting": "[25]", "value": 99, "unit": "%"}, {"measurement": "growth at 0.1 µM", "setting": "[26]", "value": 76, "unit": "%"}, {"measurement": "growth at 0.01 µM", "setting": "[27]", "value": 104, "unit": "%"}, {"measurement": "growth at 100 µM", "setting": "[28]", "value": 72, "unit": "%"}, {"measurement": "growth at 100 µM", "setting": "[29]", "value": -9, "unit": "%"}, {"measurement": "growth at 100 µM", "setting": "[30]", "value": 6, "unit": "%"}]}]}
